1 compound from ChEMBL document CHEMBL5126600, “Discovery of the First-in-Class G9a/GLP Covalent Inhibitors” (J Med Chem, 2022) can be followed below.

In assay [1] the target is Histone-lysine N-methyltransferase SETD2 (Homo sapiens) (UniProt Q9BYW2). The assay can be described thus: Inhibition of SETD2 (unknown origin) at 1 uM using 3H-SAM as a substrate relative to control. In short, it runs like this: (§1)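 Contracted 3H-SAM methyl-transfer scintillation proximity assay against a panel of methyltransferases; compound tested at 1 μM in duplicate; inhibition expressed as percent of control enzyme activity.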

Assay [2] has as its target Histone-lysine N-methyltransferase EZH1 (Homo sapiens) (UniProt Q92800). The experiment in a line: Inhibition of N-terminal His-tagged full-length recombinant human EZH1 ( 2 to 747 residues) expressed in baculovirus expression system at 1 uM using 3H-SAM as a substrate relative to control. In outline:
as §1

The target of assay [3] is T1, Histone-lysine N-methyltransferase EHMT1 (Homo sapiens, UniProt Q9H9B1).
T1 sequence (Q9H9B1 whole entry): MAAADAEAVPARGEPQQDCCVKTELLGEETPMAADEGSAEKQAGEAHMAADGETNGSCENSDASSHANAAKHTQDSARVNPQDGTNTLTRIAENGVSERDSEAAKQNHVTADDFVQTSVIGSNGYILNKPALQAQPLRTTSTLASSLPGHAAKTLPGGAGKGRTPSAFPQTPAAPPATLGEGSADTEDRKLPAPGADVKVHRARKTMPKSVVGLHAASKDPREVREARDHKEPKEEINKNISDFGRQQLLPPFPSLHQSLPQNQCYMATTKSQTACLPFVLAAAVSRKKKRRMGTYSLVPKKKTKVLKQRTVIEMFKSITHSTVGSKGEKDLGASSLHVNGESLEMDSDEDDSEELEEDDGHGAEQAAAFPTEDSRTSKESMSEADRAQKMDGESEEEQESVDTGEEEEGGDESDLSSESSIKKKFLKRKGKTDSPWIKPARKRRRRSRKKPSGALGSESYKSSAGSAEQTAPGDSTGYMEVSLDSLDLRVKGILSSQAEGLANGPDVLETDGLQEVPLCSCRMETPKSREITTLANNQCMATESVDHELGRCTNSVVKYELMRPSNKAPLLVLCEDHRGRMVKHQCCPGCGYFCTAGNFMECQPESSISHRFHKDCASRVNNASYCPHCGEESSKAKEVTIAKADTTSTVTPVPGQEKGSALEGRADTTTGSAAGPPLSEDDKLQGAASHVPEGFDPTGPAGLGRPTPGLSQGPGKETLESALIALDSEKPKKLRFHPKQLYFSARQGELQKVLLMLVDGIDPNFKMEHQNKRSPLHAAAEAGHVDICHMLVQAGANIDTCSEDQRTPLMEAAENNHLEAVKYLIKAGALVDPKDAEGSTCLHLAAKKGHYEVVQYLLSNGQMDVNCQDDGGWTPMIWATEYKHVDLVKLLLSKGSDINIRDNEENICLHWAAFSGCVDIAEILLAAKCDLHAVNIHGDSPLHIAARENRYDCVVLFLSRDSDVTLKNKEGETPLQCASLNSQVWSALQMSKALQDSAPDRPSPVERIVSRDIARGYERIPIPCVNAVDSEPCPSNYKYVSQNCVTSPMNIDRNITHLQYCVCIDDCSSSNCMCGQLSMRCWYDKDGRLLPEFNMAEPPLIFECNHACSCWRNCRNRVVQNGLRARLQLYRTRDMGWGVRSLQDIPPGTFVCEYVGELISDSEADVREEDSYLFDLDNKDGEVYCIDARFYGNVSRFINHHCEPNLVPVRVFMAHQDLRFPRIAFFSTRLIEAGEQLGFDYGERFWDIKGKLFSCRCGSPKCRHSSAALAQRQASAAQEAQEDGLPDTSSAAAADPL
The experiment in a line: Inhibition of human GLP (982 to 1266 residues) using H3 peptide as substrate measured upto 45 mins in presence of SAM cofactor. In outline:
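Contracted scintillation proximity assay following 3H-methyl transfer from SAM (1 μM) to H3 peptide (0.05 μM) by G9a or GLP (5 nM each), with preincubation times of 5, 15 or 45 min; four replicates.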

A further assay relates to MDA-MB-231. The experiment in a line: Cytotoxicity against human MDA-MB-231 cells after 3 days by CCK-8 assay. The settings on record: time 3.0 day. In kind it is functional, cell-based. In short, it runs like this:
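MDA-MB-231 cells seeded at 1 × 10^4 per well in 96-well plates, exposed to compounds over a range of concentrations for 3 days.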
For orientation: Formazan colour is commonly taken as a measure of viable cells.

The target of assay [4] is T2, Histone-lysine N-methyltransferase EHMT2 (Homo sapiens, UniProt Q96KQ7).
T2 sequence (Q96KQ7 whole entry): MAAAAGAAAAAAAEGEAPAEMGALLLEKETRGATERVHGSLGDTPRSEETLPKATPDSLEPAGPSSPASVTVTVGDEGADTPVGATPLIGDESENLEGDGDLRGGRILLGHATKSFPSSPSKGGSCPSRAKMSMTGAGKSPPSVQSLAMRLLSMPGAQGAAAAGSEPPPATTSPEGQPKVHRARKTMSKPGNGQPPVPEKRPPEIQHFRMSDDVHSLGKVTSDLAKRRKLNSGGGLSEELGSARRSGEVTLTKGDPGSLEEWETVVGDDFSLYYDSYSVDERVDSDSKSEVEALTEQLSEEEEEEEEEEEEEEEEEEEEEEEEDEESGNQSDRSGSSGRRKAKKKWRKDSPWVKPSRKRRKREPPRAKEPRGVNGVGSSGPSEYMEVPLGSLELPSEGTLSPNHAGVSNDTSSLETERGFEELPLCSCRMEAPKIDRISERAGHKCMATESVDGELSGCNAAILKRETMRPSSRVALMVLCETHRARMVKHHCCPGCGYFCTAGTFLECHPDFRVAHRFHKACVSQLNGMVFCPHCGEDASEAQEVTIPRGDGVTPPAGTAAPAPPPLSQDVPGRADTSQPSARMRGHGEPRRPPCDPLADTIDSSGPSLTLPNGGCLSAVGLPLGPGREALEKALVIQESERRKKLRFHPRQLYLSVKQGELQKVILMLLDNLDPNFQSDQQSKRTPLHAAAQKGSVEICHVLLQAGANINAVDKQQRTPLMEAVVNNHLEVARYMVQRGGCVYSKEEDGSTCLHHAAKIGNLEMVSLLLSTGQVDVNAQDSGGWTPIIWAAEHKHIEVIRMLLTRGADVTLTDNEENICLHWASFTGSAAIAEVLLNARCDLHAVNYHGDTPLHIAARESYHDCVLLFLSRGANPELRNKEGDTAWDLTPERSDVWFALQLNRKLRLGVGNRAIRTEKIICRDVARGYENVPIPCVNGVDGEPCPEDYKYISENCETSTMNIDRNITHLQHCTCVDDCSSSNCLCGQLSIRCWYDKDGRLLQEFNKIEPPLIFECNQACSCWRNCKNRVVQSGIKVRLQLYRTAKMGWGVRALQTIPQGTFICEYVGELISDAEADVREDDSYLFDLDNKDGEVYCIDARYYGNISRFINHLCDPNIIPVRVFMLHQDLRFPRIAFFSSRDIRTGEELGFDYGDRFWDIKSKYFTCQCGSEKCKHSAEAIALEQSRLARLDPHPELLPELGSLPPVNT
The assay can be described thus: Inhibition of human G9a (913 to 1193 residues) using H3 peptide as substrate measured upto 45 mins in presence of SAM cofactor.

The source made the active and inactive calls. No cut-off for these calls is given here. Bounds are passed on as bounds.

Chain of Histone-lysine N-methyltransferase EZH1 (Homo sapiens) (Q92800 whole entry, the tested form may be a part): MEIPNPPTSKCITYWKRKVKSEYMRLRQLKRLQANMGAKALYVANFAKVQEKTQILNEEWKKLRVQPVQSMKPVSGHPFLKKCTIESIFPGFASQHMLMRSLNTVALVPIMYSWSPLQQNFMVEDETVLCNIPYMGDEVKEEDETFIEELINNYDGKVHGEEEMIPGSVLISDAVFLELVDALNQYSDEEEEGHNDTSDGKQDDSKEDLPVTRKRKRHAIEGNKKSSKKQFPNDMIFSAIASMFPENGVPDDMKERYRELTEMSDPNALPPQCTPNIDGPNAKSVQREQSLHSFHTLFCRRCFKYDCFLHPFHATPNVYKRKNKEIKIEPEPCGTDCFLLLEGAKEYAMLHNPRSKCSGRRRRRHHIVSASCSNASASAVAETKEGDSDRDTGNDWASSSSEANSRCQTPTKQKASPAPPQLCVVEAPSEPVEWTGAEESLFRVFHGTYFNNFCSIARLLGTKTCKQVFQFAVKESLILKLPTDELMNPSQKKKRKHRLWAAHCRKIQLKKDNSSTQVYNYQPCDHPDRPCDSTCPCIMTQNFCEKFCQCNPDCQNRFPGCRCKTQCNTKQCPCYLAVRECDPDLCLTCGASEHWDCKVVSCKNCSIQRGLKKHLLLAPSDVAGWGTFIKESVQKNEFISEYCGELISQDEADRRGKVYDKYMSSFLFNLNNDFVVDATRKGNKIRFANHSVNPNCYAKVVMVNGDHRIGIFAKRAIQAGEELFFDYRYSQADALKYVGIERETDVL
Chain of Histone-lysine N-methyltransferase SETD2 (Homo sapiens) (Q9BYW2 whole entry): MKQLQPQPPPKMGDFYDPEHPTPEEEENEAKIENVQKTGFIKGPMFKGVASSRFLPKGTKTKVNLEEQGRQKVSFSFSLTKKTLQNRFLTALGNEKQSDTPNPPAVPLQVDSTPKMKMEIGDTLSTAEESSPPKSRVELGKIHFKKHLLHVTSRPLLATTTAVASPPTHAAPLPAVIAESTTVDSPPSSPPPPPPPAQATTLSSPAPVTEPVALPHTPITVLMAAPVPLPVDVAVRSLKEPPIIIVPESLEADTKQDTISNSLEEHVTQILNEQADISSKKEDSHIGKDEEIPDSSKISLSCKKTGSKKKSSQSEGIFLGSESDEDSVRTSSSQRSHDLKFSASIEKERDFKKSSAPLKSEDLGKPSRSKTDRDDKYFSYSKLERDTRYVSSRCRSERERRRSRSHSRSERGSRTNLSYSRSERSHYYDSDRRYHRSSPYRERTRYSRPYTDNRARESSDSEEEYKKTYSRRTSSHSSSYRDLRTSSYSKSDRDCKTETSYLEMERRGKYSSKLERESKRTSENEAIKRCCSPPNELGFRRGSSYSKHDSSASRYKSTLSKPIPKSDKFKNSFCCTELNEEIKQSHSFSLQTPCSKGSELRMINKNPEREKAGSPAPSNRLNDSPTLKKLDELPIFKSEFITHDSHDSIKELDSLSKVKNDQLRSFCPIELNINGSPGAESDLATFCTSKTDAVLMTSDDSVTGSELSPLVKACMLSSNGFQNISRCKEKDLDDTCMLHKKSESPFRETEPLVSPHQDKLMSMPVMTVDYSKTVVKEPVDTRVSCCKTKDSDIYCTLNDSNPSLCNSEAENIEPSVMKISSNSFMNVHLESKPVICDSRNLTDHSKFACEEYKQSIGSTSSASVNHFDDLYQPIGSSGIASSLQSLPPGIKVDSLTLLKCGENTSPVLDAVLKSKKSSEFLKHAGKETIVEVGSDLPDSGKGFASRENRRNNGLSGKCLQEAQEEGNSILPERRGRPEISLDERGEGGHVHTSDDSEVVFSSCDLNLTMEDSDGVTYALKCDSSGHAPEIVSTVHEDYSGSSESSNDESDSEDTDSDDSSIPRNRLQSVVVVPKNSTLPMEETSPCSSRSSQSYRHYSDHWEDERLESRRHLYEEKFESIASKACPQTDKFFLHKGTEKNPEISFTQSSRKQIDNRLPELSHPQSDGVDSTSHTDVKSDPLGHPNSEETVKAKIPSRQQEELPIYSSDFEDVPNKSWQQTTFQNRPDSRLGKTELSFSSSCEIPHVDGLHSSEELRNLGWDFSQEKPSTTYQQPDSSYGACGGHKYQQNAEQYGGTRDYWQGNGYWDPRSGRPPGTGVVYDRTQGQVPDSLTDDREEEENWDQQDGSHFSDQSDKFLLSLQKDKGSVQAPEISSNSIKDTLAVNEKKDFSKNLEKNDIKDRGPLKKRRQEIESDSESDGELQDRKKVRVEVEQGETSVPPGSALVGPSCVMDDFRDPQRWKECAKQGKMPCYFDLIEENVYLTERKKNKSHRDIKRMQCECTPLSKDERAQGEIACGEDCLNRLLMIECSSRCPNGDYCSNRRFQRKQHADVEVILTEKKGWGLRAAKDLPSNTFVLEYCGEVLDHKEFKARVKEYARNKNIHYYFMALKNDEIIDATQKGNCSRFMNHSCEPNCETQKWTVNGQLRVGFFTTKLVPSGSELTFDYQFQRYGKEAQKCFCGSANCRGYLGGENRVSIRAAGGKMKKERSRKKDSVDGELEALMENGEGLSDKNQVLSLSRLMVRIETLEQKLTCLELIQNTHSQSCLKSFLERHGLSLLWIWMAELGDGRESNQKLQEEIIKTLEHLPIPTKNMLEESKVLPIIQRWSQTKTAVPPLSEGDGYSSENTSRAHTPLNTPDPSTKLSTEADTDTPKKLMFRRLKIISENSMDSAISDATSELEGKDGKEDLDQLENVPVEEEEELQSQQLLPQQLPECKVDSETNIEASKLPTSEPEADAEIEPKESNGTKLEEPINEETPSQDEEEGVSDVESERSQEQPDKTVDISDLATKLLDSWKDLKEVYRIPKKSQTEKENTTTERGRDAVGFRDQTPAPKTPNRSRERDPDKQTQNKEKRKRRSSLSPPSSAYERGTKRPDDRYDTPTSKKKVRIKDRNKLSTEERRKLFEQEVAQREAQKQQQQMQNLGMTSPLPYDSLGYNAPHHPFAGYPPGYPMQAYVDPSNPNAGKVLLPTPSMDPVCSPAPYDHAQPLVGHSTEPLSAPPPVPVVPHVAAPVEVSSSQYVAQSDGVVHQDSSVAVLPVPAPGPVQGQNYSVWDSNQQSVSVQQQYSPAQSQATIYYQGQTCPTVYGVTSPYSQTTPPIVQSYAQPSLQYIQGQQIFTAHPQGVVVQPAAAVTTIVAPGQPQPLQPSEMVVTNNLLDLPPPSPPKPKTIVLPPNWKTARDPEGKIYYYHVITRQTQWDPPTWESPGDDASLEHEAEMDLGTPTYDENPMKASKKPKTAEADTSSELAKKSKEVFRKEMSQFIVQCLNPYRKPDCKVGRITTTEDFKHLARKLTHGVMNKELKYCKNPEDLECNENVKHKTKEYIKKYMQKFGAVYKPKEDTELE

By inhibition is commonly meant the drop in the measured response relative to a control, in per cent. The term IC50 denotes the concentration that gives 50% inhibition. For `C=CC(=O)Nc1cc(NC2CCN(C(C)C)CC2)c2cc(OC)c(OCCCN3CCCC3)cc2n1`, the inhibition in assay [1] and in assay [2] was under 50% each time. Besides, the results for the IC50 in assay [3] and in assay [4] were 140 nM and 100 nM, respectively. The result in the assay on MDA-MB-231 was Active.
